PP1 inh: PP1-alpha (human) inhibition in PP5 counter-screen; purified PP1alpha, OMFP fluorescence; inhibition, % at 6.7 µM; 0.9% of 320,000 active; AID 2235;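 active = inhibition above the mean inhibition of all tested compounds plus 3 SD, computed separately for each screening campaign, cut at about 15% in these data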
Target sequence (P62136 whole entry, looked up): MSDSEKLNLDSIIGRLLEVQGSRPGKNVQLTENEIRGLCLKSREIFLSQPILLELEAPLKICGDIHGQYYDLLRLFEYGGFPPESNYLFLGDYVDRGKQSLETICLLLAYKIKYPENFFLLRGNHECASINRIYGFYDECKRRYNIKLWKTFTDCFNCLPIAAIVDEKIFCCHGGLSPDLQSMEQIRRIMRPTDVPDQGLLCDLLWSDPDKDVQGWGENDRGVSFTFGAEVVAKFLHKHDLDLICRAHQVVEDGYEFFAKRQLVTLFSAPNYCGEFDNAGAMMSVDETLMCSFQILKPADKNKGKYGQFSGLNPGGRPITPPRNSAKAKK
core dimer inh: blocks dimerization of HCV core protein; TR-FRET GST/Flag-core106 dimerization, 1536-well; 0.33% of 300,000 active; inhibition, % at 5 µM;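 active = inhibition above the mean of all tested compounds plus 3 SD, set per screening campaign, cut at about 45% in these data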
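System: GST/Flag-tagged HCV core106 proteins. Incubation: compound-protein-antibody incubation 4 h at 22.5 °C. Technique: HTRF with 340 nm excitation, 617/671 nm emission. Medium: KF-containing HEPES buffer, pH 7.45, DTT, CHAPS, BSA. Read-out: inhibition (%) from 671 over 617 nm ratio. Also added: Eu(K)-anti-GST 90 ng/mL plus XL665-anti-Flag 1 µg/mL.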
PP5 primary: PP5 (human) phosphatase inhibition; P53041; purified PP5c, OMFP substrate fluorescence; inhibition, % at 6.7 µM; AID 1987; 0.18% of 320,000 active;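 active = inhibition above the campaign's mean inhibition across all tested compounds plus 3 SD, cut at about 9.5% in these data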;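 also: 0% = DMSO only and 100% = 100 µM cantharidin control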
ZTA counter: blocks Epstein-Barr virus ZTA, an EBNA-1 counter-screen; P03206; ZTA-DNA binding, fluorescence polarization; inhibition, % at 11 µM; 0.15% of 320,000 active; in the data active = inhibition above about 33%
EBNA-1 inh: blocks EBNA-1 binding to DNA | EBNA-1 DNA binding, fluorescence polarization | inhibition, % at 14.8 µM | 0.34% of 300,000 active | AID 1950; in the data active = inhibition above about 28%
Starred values were filed as active, the others as inactive. A selection: hits, their analogues and other compounds. The true share with any hit is near 1.7%.

For CCCN(CCC)C1Cc2cc(OC)c(OC)cc2C1 the results were PP1 inh -2, core dimer inh 1, PP5 primary 0, ZTA counter 14 and EBNA-1 inh -6.
Cc1cccc(N2C(=O)/C(=C/c3ccc(CN(CCC#N)S(C)(=O)=O)o3)C(=O)NC2=S)c1 was read as PP1 inh 1, core dimer inh 18, PP5 primary 1, ZTA counter 8 and EBNA-1 inh 0.
`COc1nc(NCC2CCCO2)nc(N2CC3CC(C2)c2cccc(=O)n2C3)n1` (stereo unspecified) gave PP1 inh -4, core dimer inh 3, PP5 primary -2, ZTA counter 9 and EBNA-1 inh 5.
Screening CC12CN3CCN(C1)CC(C)(C3)C2=NN returned PP1 inh -3, core dimer inh -1, PP5 primary -2, ZTA counter 20 and EBNA-1 inh 1.
For COc1ccc2nc3oc(C(=O)N4CCC5(CC4)OCCO5)cc3cc2c1 the results were PP1 inh 2, core dimer inh -1, PP5 primary 4, ZTA counter -9 and EBNA-1 inh 12.
Screening O=C1NC(=S)N(C2CC2)C(=O)/C1=C/c1ccc2c(c1)CCN2CCCCl returned PP1 inh -4, core dimer inh 35, PP5 primary -1, ZTA counter 8 and EBNA-1 inh -5.
`O=c1c2ccccc2nc(/C=C/c2ccc3c(c2)OCO3)n1-c1ccccc1` gave PP1 inh 2, core dimer inh 14, PP5 primary 2, ZTA counter 1 and EBNA-1 inh 9.
`O=c1[nH]c(=S)n(Cc2ccco2)c(O)c1C=NCc1cccs1` gave PP1 inh 8, core dimer inh 55*, PP5 primary 3, ZTA counter 5 and EBNA-1 inh 0.
For Cc1cccc(N2C(=O)NC(=O)/C(=C\C=C\c3ccco3)C2=O)c1 the results were PP1 inh 3, core dimer inh -6, PP5 primary 1, ZTA counter 10 and EBNA-1 inh 8.
For CC(=O)c1ccc2c(c1)C1C(Cl)C(Sc3ccccc3[N+](=O)[O-])CC1C(c1ccccc1)N2 (stereo unspecified) the results were PP1 inh 9, core dimer inh 66*, PP5 primary 1, ZTA counter 4 and EBNA-1 inh -5.
For O=c1[nH]c(=O)n(Cc2ccco2)c(O)c1C=NCc1cccs1 the results were PP1 inh -2, core dimer inh -1, PP5 primary 3, ZTA counter -13 and EBNA-1 inh -1.
For COC(=O)C1=C(c2ccc(F)cc2F)C[C@@H]2CC[C@H]1N2C(=O)NCc1ccc(C(F)(F)F)cc1 the results were PP1 inh 4, PP5 primary 8 and ZTA counter -7.
For CC1CCN(C(=O)CCl)CC1 the results were PP1 inh -2, core dimer inh 3, PP5 primary 0, ZTA counter -10 and EBNA-1 inh 2.
For Cc1cc(/C=C2\C(=O)NC(=O)N(Cc3ccco3)C2=O)c(C)n1-c1ccc(O)cc1 the results were PP1 inh 5, core dimer inh 47*, PP5 primary 1, ZTA counter 3 and EBNA-1 inh 3.
Screening c1ccc(OCC2CO2)cc1 (stereo unspecified) returned PP1 inh -5, PP5 primary 1 and ZTA counter -3.
CNc1ccc2oc(C[C@H]3O[C@@]4(CC[C@H]3C)O[C@H]([C@H](C)C(=O)c3ccc[nH]3)[C@H](C)C[C@H]4C)nc2c1C(=O)O was read as PP1 inh 17*, core dimer inh 19, PP5 primary 5, ZTA counter 15 and EBNA-1 inh 0.
c1ccc(-c2[nH]c[n+](CC3CO3)c2-c2ccccc2)cc1 (stereo unspecified) was read as PP1 inh 12, core dimer inh 0, PP5 primary 0, ZTA counter 40* and EBNA-1 inh 11.
Screening Cc1cccc(N2C(=O)NC(=O)/C(=C/c3ccc([N+](=O)[O-])o3)C2=O)c1 returned PP1 inh 2, core dimer inh 1, PP5 primary -1, ZTA counter 37* and EBNA-1 inh 18.
`Clc1ccc(CO/N=C(\Cn2ccnc2)c2ccc(Cl)cc2Cl)c(Cl)c1` gave PP1 inh 33*, core dimer inh 13, PP5 primary 4, ZTA counter -10 and EBNA-1 inh 0.
For CCN1C(=O)/C(=C/c2ccc3c(c2)CCN3CCCCl)C(=O)NC1=S the results were PP1 inh 3, core dimer inh 84*, PP5 primary 2, ZTA counter 5 and EBNA-1 inh 7.
For CCCNC(=O)N1[C@H]2CC[C@@H]1C(C(=O)OC)=C(c1ccc(OC)c(OC)c1)C2 the results were PP1 inh -4, PP5 primary 1 and ZTA counter -9.
For CC(=O)c1ccc2c(c1)C1C(Cl)C(Sc3ccccc3[N+](=O)[O-])CC1C(c1ccccc1[N+](=O)[O-])N2 (stereo unspecified) the results were PP1 inh 16*, core dimer inh 54*, PP5 primary 2, ZTA counter 10 and EBNA-1 inh 4.
Cc1ccc(N2C(=O)/C(=C/c3ccc(CN(CCC#N)S(C)(=O)=O)o3)C(=O)NC2=S)cc1C was read as PP1 inh 5, core dimer inh 51*, PP5 primary 1, ZTA counter 7 and EBNA-1 inh -4.
Screening Cc1cc(/C=C2\C(=O)NC(=O)N(c3ccc(Cl)cc3)C2=O)c(C)n1-c1sc2c(c1C#N)CCCC2 returned PP1 inh 11, core dimer inh 47*, PP5 primary 2, ZTA counter 10 and EBNA-1 inh 2.
Screening CNc1ccc2nc3ccccc3[n+](C)c2c1 returned PP1 inh 3, core dimer inh -112, PP5 primary 5, ZTA counter 83* and EBNA-1 inh 45*.
`O=c1c2ccccc2nc(/C=C/c2ccccn2)n1-c1ccccc1` gave PP1 inh -3, core dimer inh 7, PP5 primary 4, ZTA counter 151* and EBNA-1 inh 118*.
`O=C1NC(=O)C(Sc2ccccc2[N+](=O)[O-])C(=O)N1` gave PP1 inh -1, core dimer inh -9, PP5 primary 1, ZTA counter -2 and EBNA-1 inh 5.
`COC(=O)C1=C(c2ccc(F)cc2OCc2ccccc2)C[C@@H]2CC[C@H]1N2C(=O)NC1Cc2ccccc2C1` gave PP1 inh 17*, PP5 primary 0 and ZTA counter -7.
`COC(=O)C1=C(c2ccccc2OCc2ccccc2)C[C@@H]2CC[C@H]1N2C(=O)NCc1ccc(C(C)(C)C)cc1` gave PP1 inh 17*, PP5 primary 4 and ZTA counter 4.
Screening CN1/C(=C\C=C\C2=[N+](C)c3ccc4ccccc4c3C2(C)C)C(C)(C)c2ccccc21 returned PP1 inh 36*, core dimer inh -22, PP5 primary 12*, ZTA counter active and EBNA-1 inh 101*.
